From ChEMBL document CHEMBL5230171, “Expanding the structure-activity relationships of alkynyl diphenylurea scaffold as promising antibacterial agents” (RSC Med Chem, 2023)
In brackets after ≈: the same amount, converted by molar mass. Activity calls are given as the source filed them. No cut-off for these calls is given here.

Assays:
[1] = test system: Staphylococcus aureus; assay: Antibacterial activity against methicillin resistant Staphylococcus aureus 385 assessed as inhibition of bacterial growth at 0.5 ug/ml incubated for 18 to 20 hrs by CLSI protocol based broth microdilution method; type: functional, organism-based; conditions: dose 0.5 µg/ml, time 18-20 hrs
[2] = test system: Staphylococcus aureus; assay: Antibacterial activity against methicillin resistant Staphylococcus aureus 123 assessed as inhibition of bacterial growth at 0.5 ug/ml incubated for 18 to 20 hrs by CLSI protocol based broth microdilution method; type: functional, organism-based; conditions: dose 0.5 µg/ml, time 18-20 hrs
[3] = test system: Staphylococcus aureus; assay: Antibacterial activity against methicillin resistant Staphylococcus aureus 386 assessed as inhibition of bacterial growth at 0.5 ug/ml incubated for 18 to 20 hrs by CLSI protocol based broth microdilution method; type: functional, organism-based; conditions: dose 0.5 µg/ml, time 18-20 hrs
[4] = test system: Staphylococcus aureus; assay: Antibacterial activity against vancomycin resistant Staphylococcus aureus 9 assessed as inhibition of bacterial growth at 0.5 ug/ml incubated for 18 to 20 hrs by CLSI protocol based broth microdilution method; type: functional, organism-based; conditions: dose 0.5 µg/ml, time 18-20 hrs
[5] = test system: Staphylococcus aureus; assay: Antibacterial activity against vancomycin resistant Staphylococcus aureus 12 assessed as inhibition of bacterial growth at 0.5 ug/ml incubated for 18 to 20 hrs by CLSI protocol based broth microdilution method; type: functional, organism-based; conditions: dose 0.5 µg/ml, time 18-20 hrs
[6] = test system: Staphylococcus aureus; assay: Antibacterial activity against vancomycin resistant Staphylococcus aureus 10 assessed as inhibition of bacterial growth at 0.5 ug/ml incubated for 18 to 20 hrs by CLSI protocol based broth microdilution method; type: functional, organism-based; conditions: dose 0.5 µg/ml, time 18-20 hrs
[7] = test system: Staphylococcus aureus; assay: Antibacterial activity against methicillin resistant Staphylococcus aureus 119 assessed as inhibition of bacterial growth at 0.5 ug/ml incubated for 18 to 20 hrs by CLSI protocol based broth microdilution method; type: functional, organism-based; conditions: dose 0.5 µg/ml, time 18-20 hrs
[8] = test system: Staphylococcus aureus; assay: Antibacterial activity against methicillin sensitive Staphylococcus aureus 107 assessed as inhibition of bacterial growth at 0.5 ug/ml incubated for 18 to 20 hrs by CLSI protocol based broth microdilution method; type: functional, organism-based; conditions: dose 0.5 µg/ml, time 18-20 hrs
Procedure, shortened: (§1)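 Staphylococcal and E. coli strains were diluted from a 0.5 McFarland suspension in cation-adjusted Mueller Hinton broth to ~5 × 10^5 CFU mL−1. They were incubated with serial dilutions of test agent in broth microdilution, and the MIC was recorded.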

[9] = test system: Staphylococcus aureus; assay: Antibacterial activity against methicillin resistant Staphylococcus aureus 384 assessed as inhibition of bacterial growth at 0.5 ug/ml incubated for 18 to 20 hrs by CLSI protocol based broth microdilution method; type: functional, organism-based; conditions: dose 0.5 µg/ml, time 18-20 hrs
[10] = test system: Staphylococcus aureus; assay: Antibacterial activity against methicillin sensitive Staphylococcus aureus 6538 assessed as inhibition of bacterial growth at 0.5 ug/ml incubated for 18 to 20 hrs by CLSI protocol based broth microdilution method; type: functional, organism-based; conditions: dose 0.5 µg/ml, time 18-20 hrs; procedure, shortened: as §1
[11] = test system: Staphylococcus aureus; assay: Antibacterial activity against methicillin resistant Staphylococcus aureus NRS384 USA300 assessed as inhibition of bacterial growth incubated for 18 to 20 hrs by CLSI protocol based broth microdilution method; type: functional; conditions: time 18-20 hrs
Procedure, shortened: (§2)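 Broth microdilution against staphylococcal clinical isolates. Each strain was prepared as a 0.5 McFarland suspension and diluted in cation-adjusted Mueller Hinton broth to ~5 × 10^5 CFU mL−1. Serial dilutions of test agents in DMSO stock were incubated with the bacteria, and the MIC was recorded.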

[12] = test system: Vero; assay: Cytotoxicity against African green monkey Vero cells assessed as reduction in cell viability at 64 ug/ml incubated for 24 hrs by MTS assay; type: toxicity, cell-based; conditions: chlorocebus sabaeus, dose 64 µg/ml
Procedure, shortened: (§3)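 Vero or HaCaT cells were exposed to 32, 64 and 128 μg mL−1 compound in triplicate for 24 h at 37 °C, 5% CO2, with a DMSO control. MTS was then added for 4 h and OD490 read. Analysis used two-way ANOVA with Dunnett's post hoc test (p < 0.05).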

[13] = Cytotoxicity against human HaCaT cells assessed as tolerance by measuring cell viability at 64 ug/ml incubated for 24 hrs by MTS assay relative to control; type: toxicity, cell-based; conditions: at 64 µg/mL, read-out: Activity; procedure, shortened: as §3
[14] = test system: Streptococcus pyogenes; assay: Antibacterial activity against Streptococcus pyogenes MGAS 9882 assessed as inhibition of bacterial growth incubated for 18 to 20 hrs by CLSI protocol based broth microdilution method; type: functional; conditions: time 18-20 hrs
Procedure, shortened: (§4)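 Streptococci were diluted from a 0.5 McFarland suspension in cation-adjusted Mueller Hinton broth with 5% lysed horse blood. They were incubated with serial dilutions of test agent in broth microdilution, and the MIC was recorded.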

[15] = test system: Staphylococcus aureus; assay: Antibacterial activity against methicillin resistant Staphylococcus aureus 123 assessed as inhibition of bacterial growth incubated for 18 to 20 hrs by CLSI protocol based broth microdilution method; type: functional; conditions: time 18-20 hrs; procedure, shortened: as §2
[16] = test system: Listeria monocytogenes; assay: Antibacterial activity against Listeria monocytogenes 19111 assessed as inhibition of bacterial growth incubated for 18 to 20 hrs by CLSI protocol based broth microdilution method; type: functional; conditions: time 18-20 hrs
Procedure, shortened: (§5)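 Enterococci and L. monocytogenes were diluted from a 0.5 McFarland suspension in TSB. They were incubated with serial dilutions of test agent in broth microdilution, and the MIC was recorded.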

[17] = test system: Staphylococcus aureus; assay: Antibacterial activity against methicillin resistant Staphylococcus aureus 386 assessed as inhibition of bacterial growth incubated for 18 to 20 hrs by CLSI protocol based broth microdilution method; type: functional; conditions: time 18-20 hrs; procedure, shortened: as §2
[18] = test system: Staphylococcus aureus; assay: Antibacterial activity against methicillin resistant Staphylococcus aureus 385 assessed as inhibition of bacterial growth incubated for 18 to 20 hrs by CLSI protocol based broth microdilution method; type: functional; conditions: time 18-20 hrs; procedure, shortened: as §2
[19] = test system: Staphylococcus epidermidis; assay: Antibacterial activity against Staphylococcus epidermidis 101 assessed as inhibition of bacterial growth incubated for 18 to 20 hrs by CLSI protocol based broth microdilution method; type: functional; conditions: time 18-20 hrs; procedure, shortened: as §1
[20] = test system: Staphylococcus aureus; assay: Antibacterial activity against methicillin resistant Staphylococcus aureus 384 assessed as inhibition of bacterial growth incubated for 18 to 20 hrs by CLSI protocol based broth microdilution method; type: functional; conditions: time 18-20 hrs; procedure, shortened: as §2
[21] = test system: Staphylococcus aureus; assay: Antibacterial activity against methicillin resistant Staphylococcus aureus 119 assessed as inhibition of bacterial growth incubated for 18 to 20 hrs by CLSI protocol based broth microdilution method; type: functional; conditions: time 18-20 hrs; procedure, shortened: as §2
[22] = test system: Streptococcus pyogenes; assay: Antibacterial activity against Streptococcus pyogenes MGAS 1882 assessed as inhibition of bacterial growth incubated for 18 to 20 hrs by CLSI protocol based broth microdilution method; type: functional; conditions: time 18-20 hrs; procedure, shortened: as §4
[23] = test system: Streptococcus pneumoniae; assay: Antibacterial activity against Streptococcus pneumoniae 51916 assessed as inhibition of bacterial growth incubated for 18 to 20 hrs by CLSI protocol based broth microdilution method; type: functional; conditions: time 18-20 hrs; procedure, shortened: as §4
[24] = test system: Streptococcus pneumoniae; assay: Antibacterial activity against Streptococcus pneumoniae 700677 assessed as inhibition of bacterial growth incubated for 18 to 20 hrs by CLSI protocol based broth microdilution method; type: functional; conditions: time 18-20 hrs; procedure, shortened: as §4
[25] = test system: Staphylococcus aureus; assay: Antibacterial activity against methicillin sensitive Staphylococcus aureus 6538 assessed as inhibition of bacterial growth incubated for 18 to 20 hrs by CLSI protocol based broth microdilution method; type: functional; conditions: time 18-20 hrs; procedure, shortened: as §2
[26] = test system: Enterococcus faecium; assay: Antibacterial activity against Enterococcus faecium 700221 assessed as inhibition of bacterial growth incubated for 18 to 20 hrs by CLSI protocol based broth microdilution method; type: functional; conditions: time 18-20 hrs; procedure, shortened: as §5
[27] = test system: Staphylococcus aureus; assay: Antibacterial activity against vancomycin resistant Staphylococcus aureus 12 assessed as inhibition of bacterial growth incubated for 18 to 20 hrs by CLSI protocol based broth microdilution method; type: functional; conditions: time 18-20 hrs; procedure, shortened: as §2
[28] = test system: Staphylococcus aureus; assay: Antibacterial activity against vancomycin resistant Staphylococcus aureus 10 assessed as inhibition of bacterial growth incubated for 18 to 20 hrs by CLSI protocol based broth microdilution method; type: functional; conditions: time 18-20 hrs; procedure, shortened: as §2
[29] = test system: Streptococcus mutans; assay: Antibacterial activity against Streptococcus mutans 25175 assessed as inhibition of bacterial growth incubated for 18 to 20 hrs by CLSI protocol based broth microdilution method; type: functional; conditions: time 18-20 hrs; procedure, shortened: as §4
[30] = test system: Staphylococcus aureus; assay: Antibacterial activity against methicillin sensitive Staphylococcus aureus 107 assessed as inhibition of bacterial growth incubated for 18 to 20 hrs by CLSI protocol based broth microdilution method; type: functional; conditions: time 18-20 hrs; procedure, shortened: as §2
[31] = test system: Staphylococcus aureus; assay: Antibacterial activity against vancomycin resistant Staphylococcus aureus 9 assessed as inhibition of bacterial growth incubated for 18 to 20 hrs by CLSI protocol based broth microdilution method; type: functional; conditions: time 18-20 hrs; procedure, shortened: as §2
[32] = test system: Enterococcus faecalis; assay: Antibacterial activity against Enterococcus faecalis 51299 assessed as inhibition of bacterial growth incubated for 18 to 20 hrs by CLSI protocol based broth microdilution method; type: functional; conditions: time 18-20 hrs; procedure, shortened: as §5

Row | SMILES | Activity [1] | Activity [2] | Activity [3] | Activity [4] | Activity [5] | Activity [6] | Activity [7] | Activity [8] | Activity [9] | Activity [10] | MIC ([11]; read-out: MIC) | Activity [12] | viability at 24 h, 64 ug/ml [13] | MIC [14] | MIC [15] | MIC [16] | MIC [17] | MIC [18] | MIC [19] | MIC [20] | other results
1 | C/C(=N\NC(=N)N)c1ccc(NC(=O)Nc2ccc(C#CC(O)CC(C)C)cc2)cc1 (stereo not drawn) | Active | Active | Active | Active | Active | Active | Active | Active | Active | Active | – | – | – | – | – | – | – | – | – | – | –
2 | CC(=O)NC[C@H]1CN(c2ccc(N3CCOCC3)c(F)c2)C(=O)O1 | Active | Active | Active | Active | Active | Active | Active | Active | Active | Active | – | – | – | – | – | – | – | – | – | – | –
3 | CCCCCCC#Cc1ccc(NC(=O)Nc2ccc(/C(C)=N/NC(=N)N)cc2)cc1 | Active | Active | Active | Active | Active | Active | Active | Active | Active | Active | 0.5 µg/mL (≈ 1.19 µM) | Non-Toxic | 100% | – | – | – | – | – | – | – | –
4 | C/C(=N\NC(=N)N)c1ccc(NC(=O)Nc2ccc(C#CCC(C)C)cc2)cc1 | Active | Active | Active | Active | Active | Active | Active | Active | Active | Active | 0.5 µg/mL (≈ 1.28 µM) | Non-Toxic | – | 0.5 µg/mL (≈ 1.28 µM) | 0.5 µg/mL (≈ 1.28 µM) | 0.5 µg/mL (≈ 1.28 µM) | 0.5 µg/mL (≈ 1.28 µM) | 0.5 µg/mL (≈ 1.28 µM) | 0.5 µg/mL (≈ 1.28 µM) | 0.5 µg/mL (≈ 1.28 µM) | MIC [21]: 0.5 µg/mL (≈ 1.28 µM); MIC [22]: 0.5 µg/mL (≈ 1.28 µM); MIC [23]: 0.5 µg/mL (≈ 1.28 µM); MIC [24]: 0.5 µg/mL (≈ 1.28 µM); MIC [25]: 0.5 µg/mL (≈ 1.28 µM); MIC [26]: 0.5 µg/mL (≈ 1.28 µM); MIC [27]: 0.5 µg/mL (≈ 1.28 µM); MIC [28]: 0.5 µg/mL (≈ 1.28 µM); MIC [29]: 0.5 µg/mL (≈ 1.28 µM); MIC [30]: 0.5 µg/mL (≈ 1.28 µM); MIC [31]: 0.5 µg/mL (≈ 1.28 µM); MIC [32]: 0.5 µg/mL (≈ 1.28 µM)
5 | C/C(=N\NC(=N)N)c1ccc(NC(=O)Nc2ccc(C#CC3CCCC3)cc2)cc1 | Active | Active | Active | Active | Active | Active | Active | Active | Active | Active | – | Non-Toxic | 100% | – | – | – | – | – | – | – | MIC [11]: 2 µg/mL (≈ 4.97 µM)
6 | CCCCC#Cc1ccc(NC(=O)Nc2ccc(/C(C)=N/NC(=N)N)cc2)cc1 | Active | Active | Active | Active | Active | Active | Active | Active | Active | Active | 0.5 µg/mL (≈ 1.28 µM) | Non-Toxic | – | 0.5 µg/mL (≈ 1.28 µM) | 0.5 µg/mL (≈ 1.28 µM) | 0.5 µg/mL (≈ 1.28 µM) | 0.5 µg/mL (≈ 1.28 µM) | 0.5 µg/mL (≈ 1.28 µM) | 0.5 µg/mL (≈ 1.28 µM) | 0.5 µg/mL (≈ 1.28 µM) | MIC [21]: 0.5 µg/mL (≈ 1.28 µM); MIC [22]: 0.5 µg/mL (≈ 1.28 µM); MIC [23]: 0.5 µg/mL (≈ 1.28 µM); MIC [24]: 0.5 µg/mL (≈ 1.28 µM); MIC [25]: 0.5 µg/mL (≈ 1.28 µM); MIC [26]: 0.5 µg/mL (≈ 1.28 µM); MIC [27]: 0.5 µg/mL (≈ 1.28 µM); MIC [28]: 0.5 µg/mL (≈ 1.28 µM); MIC [29]: 0.5 µg/mL (≈ 1.28 µM); MIC [30]: 0.5 µg/mL (≈ 1.28 µM); MIC [31]: 0.5 µg/mL (≈ 1.28 µM); MIC [32]: 0.5 µg/mL (≈ 1.28 µM)
